Bioassay records deposited in PubChem by SRMLSC.
Shown is part of a subset that was picked to be rich in hits.
Lung fibro prol: blocks proliferation of human lung fibroblasts; LL 47 human lung fibroblast viability, ATP luminescence; stronger effect = lower value; viability, % at 10 µM; actives 1.1% (n = 85,000); AID 719;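 active means viability at or below 50% in the single dose screen; inactive means viability above 50%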;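 further: compound exposure lasted 72 h before the ATP readout; 100% = median luminescence of untreated cell-only wells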
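Assay system: human lung fibroblast line LL 47, low passage. Input: 1,150 fibroblasts seeded per well. Times: overnight cell rest, 72 h compound treatment at 37 °C. Evaluation: % viability of median cell-only signal. Technique: luminescent ATP detection, CellTiter-Glo. Control set: cell-only wells, no compound.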
PTEN del growth: PTEN-deleted cell growth suppression | HCT116 PTEN-null viability, CellTiter-Glo, 60 h; stronger effect = lower value | viability, % at 10 µM | actives 1.2% (n = 140,000);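 active means viability at or below a set limit, 4 SD under the median of all tested compounds, cut at about 3.7% in these data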;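 further: PTEN knockout HCT116 line with beta catenin targeted HCT116 as companion control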
HCT116 bCat-KO: beta-catenin-lacking colon tumor cell growth suppression; AID 818; HCT116 beta-catenin knockout viability, CellTiter-Glo, 60 h; stronger effect = lower value; actives 1.5% (n = 140,000); viability, % at 10 µM;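 active means viability at or under a set limit, the compound median less 4 SD, cut at about 6% in these data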;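 further: 0% = Hyamine 1622 control at 20 µM and 100% = untreated cell control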
H69AR inhibit: growth inhibitors of human H69AR lung tumor cells; H69AR lung tumor viability, ATP luminescence, 72 h; stronger effect = lower value; viability, % at 10 µM; actives 6% (n = 85,000);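 active means viability at or below 40%; inactive means viability above 40%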;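 further: multidrug resistant small cell line overexpressing MRP-1 efflux transporter; 100% = mean luminescence of untreated control wells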
HUVEC inhibit: human endothelial cell proliferation inhibition. actives 1.1% (n = 86,000). HUVEC proliferation, CellTiter-Glo luminescence, 72 h; stronger effect = lower value. viability, % at 10 µM (by protocol). AID 648;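 active means viability at or below 30%; inactive means viability above 30%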;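 further: 100% = median luminescence of DMSO-only cell control wells on each plate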
Starred values were filed as active, the others as inactive; x = no result shown.

SMILES	Lung fibro prol	PTEN del growth	HCT116 bCat-KO	H69AR inhibit	HUVEC inhibit
CCC(=O)n1nc(-c2ccc(Cl)cc2)nc1NCc1ccccc1	52	10	10	17*	45
CC1CCCCN1S(=O)(=O)c1ccc(C(=O)Nc2nnc(-c3ccccc3Cl)o2)cc1 (centres undefined)	64	17	23	52	3.7*
Cc1ccc2cccc(N=Cc3c(C)[nH]n(-c4ccccc4)c3=O)c2n1	x	2.5*	2.8*	x	x
CCOC(=O)CSc1cccc2cccnc12	46*	2.7*	6.0*	0.3*	66
Cn1c(=O)c2c(nc(N3CCN(Cc4ccccc4)CC3)n2CCCc2ccccc2)n(C)c1=O	89	45	52	74	67
CCOC(=O)C1CCN(CC(=O)Nc2cc(C)nn2-c2nc3ccccc3s2)CC1	94	79	75	28*	73
CCN(CC)S(=O)(=O)c1cccc(-c2nnc(SC(C)C(=O)NCCC3=CCCCC3)o2)c1 (centres undefined)	94	39	26	33*	79
CC(=O)Nc1nc(-c2ccccc2)nc(-c2ccccc2OC(C)=O)n1	x	16	29	24*	45
COC(=O)CN1C(=O)C(O)(CC(=O)c2ccccc2)c2ccccc21 (centres undefined)	101	102	98	96	85
CCOc1ccc2nc(NC(=O)C3CCCN(S(=O)(=O)c4cccc5nonc45)C3)sc2c1 (centres undefined)	91	62	67	56	97
Brc1cccc(-c2n[nH]c(-c3ccccc3)n2)c1	94	28	32	40*	61
Cc1ccc(-c2nc3cc(Cl)ccc3o2)cc1	98	92	94	54	88
O=C(Nc1nc2c(s1)CCCC2)C1COc2ccccc2O1 (centres undefined)	96	76	77	87	94
Cc1cc(N2CCN(c3ccccc3)CC2)nc(-n2nc(C)cc2C)n1	96	33	50	9.3*	108
CCOc1ccc(NC(=O)c2cc3n(n2)C(C(F)(F)F)CC(c2ccco2)N3)cc1 (centres undefined)	37*	93	72	63	97
CC(O)CNCc1ccc(-c2ccccc2)cc1 (centres undefined)	x	66	69	x	x
COc1cc(CNCCNCC(C)O)ccc1OCc1ccc(Cl)nc1 (centres undefined)	x	90	99	x	x
CS(=O)(=O)N1CCN(c2ccc(NC(=O)c3ccc(-c4ccc(Cl)cc4)o3)cc2)CC1	72	89	85	29*	38
COc1ccccc1/C=C/C(=O)c1ccc(NC(C)=O)cc1	x	17	15	x	x
CC(C)c1ccc2[nH]c(O)c(N=NC(=O)c3ccc(CSc4nncn4C)cc3)c2c1	x	28	32	x	x
Cc1ccc2cc3c(NC(=O)c4ccco4)nn(C)c3nc2c1	102	92	90	35*	75
Cc1cccc(N=C2NN=C(c3c(C)[nH]c4ccccc34)CS2)c1	x	4	2.7*	x	x
O=C(Cn1nc(Cl)nc1Cl)c1cc2ccccc2oc1=O	99	87	93	32*	90
OC(CNCCc1ccc(C(F)(F)F)cc1)COc1ccc2ccccc2c1 (centres undefined)	x	23	9	x	x
CCOC(=O)N1CCN(c2ncnc3c2oc2nc(C(C)C)c4c(c23)CCC4)CC1	98	83	90	48	24*
SMILES	Lung fibro prol	PTEN del growth	HCT116 bCat-KO	H69AR inhibit	HUVEC inhibit
Nc1nc(CN2CCC(Cc3ccccc3)CC2)nc(Nc2ccccc2)n1	67	69	56	30*	60
COc1ccc(-c2nn(C)c3sc(C(=O)N4CCOCC4)cc23)cc1OC	108	81	87	76	88
Cc1ccc(C(=O)/C=C/c2ccc(F)cc2)o1	x	9	9	x	x
CCCCS(=O)(=O)/C=C\C1C2C=CC(C2)C1S(=O)(=O)CCCC (centres undefined)	94	97	91	83	102
Cc1ccnc(N2C(=O)c3cccc4c([N+](=O)[O-])ccc(c34)C2=O)c1	x	1.3*	1.2*	x	x
OC(COC(c1ccc(Cl)cc1)c1ccc(Cl)cc1)CN1CCc2ccccc2C1 (centres undefined)	x	56	62	x	x
Cc1cccc(NC(=O)/C(=C\c2cccs2)NC(=O)c2ccccc2)c1	x	88	74	x	x
